Article PMC9276175 (Medicine, 2022)

Legend:
HDAC1 = HDAC1 (Homo sapiens, UniProt Q13547); assay: Enzymatic HDAC fluorogenic assay, HDAC1; format: biochemical
HDAC2 = HDAC2 (Homo sapiens, UniProt Q92769); assay: Enzymatic HDAC fluorogenic assay, HDAC2; format: biochemical
HDAC3 = HDAC3 (Homo sapiens, UniProt O15379); assay: Enzymatic HDAC fluorogenic assay, HDAC3; format: biochemical
HDAC4 = HDAC4 (Homo sapiens, UniProt P56524); assay: Enzymatic HDAC fluorogenic assay, HDAC4; format: biochemical
HDAC6 = target: T1, HDAC6 (Homo sapiens, UniProt Q9UBN7); assay: Enzymatic HDAC fluorogenic assay, HDAC6; format: biochemical
T1 sequence (Q9UBN7 1-1215): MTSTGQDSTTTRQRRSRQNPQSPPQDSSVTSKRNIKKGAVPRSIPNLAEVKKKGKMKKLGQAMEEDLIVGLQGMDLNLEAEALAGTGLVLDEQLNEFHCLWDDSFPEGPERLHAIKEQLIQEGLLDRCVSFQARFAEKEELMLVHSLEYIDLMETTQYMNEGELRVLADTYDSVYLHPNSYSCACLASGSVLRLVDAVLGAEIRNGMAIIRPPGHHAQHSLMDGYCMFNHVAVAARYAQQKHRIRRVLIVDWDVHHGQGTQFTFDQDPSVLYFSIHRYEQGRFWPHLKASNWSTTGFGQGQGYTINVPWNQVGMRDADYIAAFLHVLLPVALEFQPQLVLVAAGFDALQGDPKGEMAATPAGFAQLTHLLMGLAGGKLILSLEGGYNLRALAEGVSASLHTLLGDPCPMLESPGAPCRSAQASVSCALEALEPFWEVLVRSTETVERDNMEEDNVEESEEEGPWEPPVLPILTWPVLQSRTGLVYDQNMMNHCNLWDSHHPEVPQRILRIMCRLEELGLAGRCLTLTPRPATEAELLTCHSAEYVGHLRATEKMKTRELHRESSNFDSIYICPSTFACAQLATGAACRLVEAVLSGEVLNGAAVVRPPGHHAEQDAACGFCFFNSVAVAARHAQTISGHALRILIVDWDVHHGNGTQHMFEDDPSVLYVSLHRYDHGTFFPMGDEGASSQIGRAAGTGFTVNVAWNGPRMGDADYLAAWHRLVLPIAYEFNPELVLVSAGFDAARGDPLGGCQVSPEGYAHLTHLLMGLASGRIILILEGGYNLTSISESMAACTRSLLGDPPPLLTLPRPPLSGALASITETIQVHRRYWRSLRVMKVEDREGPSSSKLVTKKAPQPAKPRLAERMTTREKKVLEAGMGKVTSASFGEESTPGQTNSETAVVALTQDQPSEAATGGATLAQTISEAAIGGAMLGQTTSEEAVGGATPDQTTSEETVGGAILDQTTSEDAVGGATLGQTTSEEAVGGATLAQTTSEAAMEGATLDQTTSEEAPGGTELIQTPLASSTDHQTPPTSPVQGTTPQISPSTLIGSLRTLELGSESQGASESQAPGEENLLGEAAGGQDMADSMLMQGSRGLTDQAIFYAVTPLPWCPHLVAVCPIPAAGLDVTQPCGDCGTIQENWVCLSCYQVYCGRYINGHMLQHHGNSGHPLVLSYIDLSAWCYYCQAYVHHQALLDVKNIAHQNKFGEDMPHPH

HDAC11 = target: T2, HDAC11 (Homo sapiens, UniProt Q96DB2); assay: Enzymatic HDAC fluorogenic assay, HDAC11; format: biochemical
T2 sequence (Q96DB2 1-347): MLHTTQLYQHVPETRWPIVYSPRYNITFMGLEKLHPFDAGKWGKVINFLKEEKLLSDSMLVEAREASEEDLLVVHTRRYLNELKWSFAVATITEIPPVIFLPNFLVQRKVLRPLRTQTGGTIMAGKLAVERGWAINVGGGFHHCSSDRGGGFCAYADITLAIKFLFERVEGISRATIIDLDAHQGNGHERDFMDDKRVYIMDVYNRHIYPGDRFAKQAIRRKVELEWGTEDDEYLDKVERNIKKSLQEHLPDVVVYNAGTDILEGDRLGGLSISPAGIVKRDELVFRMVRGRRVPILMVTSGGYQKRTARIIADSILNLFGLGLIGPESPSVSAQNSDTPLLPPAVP

MDA-MB-231 cells [1] = assay: Cell proliferation assay; format: cell-based, human; conditions: for impaired MDA-MB-231 cell growth: 3 days; for anti-proliferative activity (in words): 1, 2 and 3 days
MDA-MB-231 cells [2] = assay: Western blot of acetylation status and HDAC expression; format: cell-based, human; conditions: 24 hours
How it was run: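 MDA-MB-231 cells were treated 24 hours with test compound at 50–500 μM, with DMSO as negative control. Cells were lysed on ice in RIPA buffer (pH 7.6) with protease and phosphatase inhibitors. Protein (30 µg/lane) was run on SDS-PAGE and blotted to PVDF, then blocked in 5% skim milk/TBST. Antibodies against Ac-α-tubulin (Lys40), α-tubulin, Ac-histone H3 (Lys9), H3, HDAC1, HDAC6 and GAPDH were applied overnight, followed by HRP secondary and ECL detection.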

MDA-MB-231 cells [3] = assay: Assessment of cell morphology; format: cell-based, human; conditions: 24 hours, dose-dependent, most significant at 300 to 500 μM

Sequence of HDAC4 (P56524 627-1084 limits assumed): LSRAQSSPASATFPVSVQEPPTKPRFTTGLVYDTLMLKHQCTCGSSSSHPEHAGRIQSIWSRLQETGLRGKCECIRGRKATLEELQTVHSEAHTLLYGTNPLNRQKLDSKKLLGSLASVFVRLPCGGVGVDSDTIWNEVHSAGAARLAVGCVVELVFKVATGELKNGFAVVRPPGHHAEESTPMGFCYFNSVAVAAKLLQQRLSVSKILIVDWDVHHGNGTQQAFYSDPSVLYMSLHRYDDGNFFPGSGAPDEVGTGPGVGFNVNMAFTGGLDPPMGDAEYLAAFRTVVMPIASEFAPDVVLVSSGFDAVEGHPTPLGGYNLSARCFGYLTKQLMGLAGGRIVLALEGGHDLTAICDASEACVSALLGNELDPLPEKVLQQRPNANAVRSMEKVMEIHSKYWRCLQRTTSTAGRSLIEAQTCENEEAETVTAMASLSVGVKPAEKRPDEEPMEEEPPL
Sequence of HDAC1 (Q13547 whole entry): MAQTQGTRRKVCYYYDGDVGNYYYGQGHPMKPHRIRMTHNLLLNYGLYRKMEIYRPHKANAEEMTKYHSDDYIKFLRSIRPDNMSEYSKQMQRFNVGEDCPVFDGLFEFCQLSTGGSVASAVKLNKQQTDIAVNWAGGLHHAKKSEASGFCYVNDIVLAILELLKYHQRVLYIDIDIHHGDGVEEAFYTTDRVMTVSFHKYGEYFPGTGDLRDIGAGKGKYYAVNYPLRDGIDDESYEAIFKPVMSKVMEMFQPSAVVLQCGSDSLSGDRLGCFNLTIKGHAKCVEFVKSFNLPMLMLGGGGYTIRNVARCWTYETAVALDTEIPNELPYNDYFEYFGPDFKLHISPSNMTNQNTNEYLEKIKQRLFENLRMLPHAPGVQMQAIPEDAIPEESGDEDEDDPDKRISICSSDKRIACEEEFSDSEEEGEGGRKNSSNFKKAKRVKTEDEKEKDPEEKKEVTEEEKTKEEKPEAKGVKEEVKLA
Sequence of HDAC3 (O15379 whole entry): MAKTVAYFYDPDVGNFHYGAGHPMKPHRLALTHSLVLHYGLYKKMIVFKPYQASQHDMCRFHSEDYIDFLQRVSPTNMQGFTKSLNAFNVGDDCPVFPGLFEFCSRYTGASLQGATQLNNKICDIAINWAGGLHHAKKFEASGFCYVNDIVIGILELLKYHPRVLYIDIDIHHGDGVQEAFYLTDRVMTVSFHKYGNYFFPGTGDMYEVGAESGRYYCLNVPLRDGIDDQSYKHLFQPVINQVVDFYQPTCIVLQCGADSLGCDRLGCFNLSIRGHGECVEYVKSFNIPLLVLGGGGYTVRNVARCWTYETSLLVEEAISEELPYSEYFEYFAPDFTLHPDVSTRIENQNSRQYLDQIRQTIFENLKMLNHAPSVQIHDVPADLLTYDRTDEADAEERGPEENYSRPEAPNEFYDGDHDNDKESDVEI
Sequence of HDAC3 (Q9Y618 395-489 partner limits assumed): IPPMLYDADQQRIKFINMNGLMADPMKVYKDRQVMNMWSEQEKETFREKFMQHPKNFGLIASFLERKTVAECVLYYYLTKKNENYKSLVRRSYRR
Sequence of HDAC2 (Q92769 whole entry): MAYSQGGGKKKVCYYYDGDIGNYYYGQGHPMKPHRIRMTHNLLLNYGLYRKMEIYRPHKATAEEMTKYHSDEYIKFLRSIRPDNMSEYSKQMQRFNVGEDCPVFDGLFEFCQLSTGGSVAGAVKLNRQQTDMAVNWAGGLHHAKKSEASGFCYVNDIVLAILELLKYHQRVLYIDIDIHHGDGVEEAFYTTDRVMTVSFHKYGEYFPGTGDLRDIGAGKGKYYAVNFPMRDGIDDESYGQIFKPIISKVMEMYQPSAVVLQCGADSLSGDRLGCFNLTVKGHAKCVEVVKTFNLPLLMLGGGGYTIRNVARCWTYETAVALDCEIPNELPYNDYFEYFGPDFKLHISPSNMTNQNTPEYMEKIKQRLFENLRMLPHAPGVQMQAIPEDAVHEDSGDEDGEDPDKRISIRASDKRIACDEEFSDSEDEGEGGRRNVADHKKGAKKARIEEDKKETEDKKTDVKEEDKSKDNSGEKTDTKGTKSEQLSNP

Row | SMILES | IC50 (HDAC1) [µM] | IC50 (HDAC2) [µM] | IC50 (HDAC3) [µM] | IC50 (HDAC4) [µM] | inhibition of class IIa HDAC (in words) (HDAC4) | IC50 (HDAC6) [µM] | inhibition of class IIb HDAC (in words) (HDAC6) | IC50 (HDAC11) [µM] | inhibition of class IV HDAC (in words) (HDAC11) | impaired MDA-MB-231 cell growth (MDA-MB-231 cells [1]; 500 μM) [%] | impaired MDA-MB-231 cell growth (MDA-MB-231 cells [1]; 1000 μM) [%] | anti-proliferative activity (in words) (MDA-MB-231 cells [1]; concentrations from 300 to 1000 μM) | anti-proliferative activity (in words) (MDA-MB-231 cells [1]; up to 100 μM concentration) | expression level of HDAC6 (MDA-MB-231 cells [2]; 500 μM) | expression level of HDAC6 (MDA-MB-231 cells [2]; 50 to 500 μM) | acetylation of α-tubulin (MDA-MB-231 cells [2]; concentrations ranging from 300 to 500 μM) | acetylation of Histone H3 (MDA-MB-231 cells [2]; up to 300 μM concentration) | morphological changes in cells (MDA-MB-231 cells [3]) | inhibition of class IV HDAC11 (in words) (HDAC11; up to 100 μM concentration)
1 | O=C(CCCCCNC(=O)c1ccccc1O)Nc1ccccc1 [Compound 5, 2-Hydroxy-N-(6-oxo-6-(phenylamino)hexyl)benzamide] | 22.2 ± 2.69 | 27.3 ± 3.71 | 7.9 ± 2.57 | > 100 | failed to inhibit | > 100 | failed to inhibit | > 100 | failed to inhibit | 64 | 81 | mediocre dose- and time-dependent anti-proliferative activity | no anti-proliferative activity | significantly depleted the expression level of HDAC6 | decreased the expression level of HDAC6 in a dose-dependent manner | promoted the acetylation of α-tubulin | dose-dependently increased the acetylation of Histone H3 | more elongated and spindle-shaped | 
2 | O=C(CCCCCCC(=O)Nc1ccccc1)NO [SAHA, Vorinostat, reference compound] |  |  |  |  |  |  |  |  |  |  |  |  |  |  |  |  |  |  | no inhibition
